Results reported in ChEMBL document CHEMBL4613280, “Development of Pyrazolo[3,4-d]pyrimidine Kinase Inhibitors as Potential Clinical Candidates for Glioblastoma Multiforme” (ACS Med Chem Lett, 2020).
The source made the active and inactive calls. The rule behind the calls is not given here.

Legend:
[1] = Antagonistic cytotoxicity against human GIN8 cells assessed as combination index measured after 48 hrs in presence of 2-[[4-(2-phenylethylamino)-1-[styryl]pyrazolo[3,4-d]pyrimidin-6-yl]amino]ethanol by Chou-Talalay assay; type: functional
Procedure, shortened: (§1)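 Each drug pair dosed at a 1:1 molar ratio on the GBM lines and incubated 48 h. CI computed from three independent IC50 experiments (n = 3), reported as mean ± SD.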

[2] = Synergistic cytotoxicity against human GCE28 cells assessed as combination index measured after 48 hrs in presence of N-(3-bromophenyl)-1-(2-chloro-2-phenylethyl)-6-(2-morpholinoethylsulfanyl)pyrazolo[3,4-d]pyrimidin-4-amine by Chou-Talalay assay; type: functional; procedure, shortened: as §1
[3] = Cytotoxicity against human GCE28 cells derived from central tumor core of GBM patient assessed as reduction in cell viability measured after 48 hrs by Prestoblue assay; type: functional, cell-based
Procedure, shortened: (§2)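 Compounds diluted in DMEM containing 10% FBS and applied for 48 h. Viability read by PrestoBlue. IC50 calculated from three independent experiments, mean ± SE. Two-way ANOVA with Dunnett's multiple comparisons test.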

[4] = Synergistic cytotoxicity against human GIN28 cells assessed as combination index measured after 48 hrs in presence of 2-[[4-(2-phenylethylamino)-1-[styryl]pyrazolo[3,4-d]pyrimidin-6-yl]amino]ethanol by Chou-Talalay assay; type: functional; procedure, shortened: as §1
[5] = Synergistic cytotoxicity against human GCE28 cells assessed as combination index measured after 48 hrs in presence of 2-[[4-(2-phenylethylamino)-1-[styryl]pyrazolo[3,4-d]pyrimidin-6-yl]amino]ethanol by Chou-Talalay assay; type: functional; procedure, shortened: as §1
[6] = Cytotoxicity against human GIN28 cells derived from invasive region of GBM patient assessed as reduction in cell viability measured after 48 hrs by Prestoblue assay; type: functional, cell-based; procedure, shortened: as §2
[7] = Cytotoxicity against human GIN8 cells derived from invasive region of GBM patient assessed as reduction in cell viability measured after 48 hrs by Prestoblue assay; type: functional, cell-based; procedure, shortened: as §2
[8] = Synergistic cytotoxicity against human GIN8 cells assessed as combination index measured after 48 hrs in presence of N-(3-bromophenyl)-1-(2-chloro-2-phenylethyl)-6-(2-morpholinoethylsulfanyl)pyrazolo[3,4-d]pyrimidin-4-amine by Chou-Talalay assay; type: functional
Procedure, shortened: (§3)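 Two kinase inhibitors were combined at a 1:1 molar ratio, diluted in DMEM with 10% FBS, and incubated with the GBM cells for 48 h. Viability was read by PrestoBlue. Combination index values were calculated from three independent IC50 experiments (n = 3) and are reported as mean ± SD.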

[9] = Synergistic cytotoxicity against human GIN28 cells assessed as combination index measured after 48 hrs in presence of N-(3-bromophenyl)-1-(2-chloro-2-phenylethyl)-6-(2-morpholinoethylsulfanyl)pyrazolo[3,4-d]pyrimidin-4-amine by Chou-Talalay assay; type: functional; procedure, shortened: as §3
[10] = Synergistic cytotoxicity against human GIN28 cells assessed as combination index measured after 48 hrs in presence of 3-(4-chlorophenyl)-1-(2-chloro-2-phenylethyl)pyrazolo[3,4-d]pyrimidin-4-amine by Chou-Talalay assay; type: functional; procedure, shortened: as §1
[11] = Additive cytotoxicity against human GIN28 cells assessed as combination index measured after 48 hrs in presence of N-(3-bromophenyl)-1-(2-chloro-2-phenylethyl)6(2morpholinoethylsulfanyl)pyrazolo[3,4-d]pyrimidin-4-amine by Chou-Talalay assay; type: functional; procedure, shortened: as §1
[12] = Additive cytotoxicity against human GCE28 cells assessed as combination index measured after 48 hrs in presence of N-(3-bromophenyl)-1-(2-chloro-2-phenylethyl)6(2morpholinoethylsulfanyl)pyrazolo[3,4-d]pyrimidin-4-amine by Chou-Talalay assay; type: functional; procedure, shortened: as §1
Homo sapiens [13] = species: Homo sapiens; assay: Induction of apoptosis in human GCE28 cells assessed as increase in caspase 3/7 activation at 12.5 uM measured after 48 hrs by CellEvent caspase 3/7 probe based fluorescence analysis; type: functional, cell-based
Procedure, shortened: (§4)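 Cells exposed 48 h to compounds diluted in 10% FBS DMEM. Activated caspase-3/7 detected with the CellEvent probe. Staurosporine 10.0 μM served as reference inducer. Mean ± SEM (n = 3). Two-way ANOVA with Dunnett's test.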

Homo sapiens [14] = species: Homo sapiens; assay: Induction of apoptosis in human GIN8 cells assessed as increase in caspase 3/7 activation at 12.5 uM measured after 48 hrs by CellEvent caspase 3/7 probe based fluorescence analysis; type: functional, cell-based; procedure, shortened: as §4
[15] = Additive cytotoxicity against human GIN8 cells assessed as combination index measured after 48 hrs in presence of N-(3-bromophenyl)-1-(2-chloro-2-phenylethyl)6(2morpholinoethylsulfanyl)pyrazolo[3,4-d]pyrimidin-4-amine by Chou-Talalay assay; type: functional; procedure, shortened: as §1
Homo sapiens [16] = species: Homo sapiens; assay: Induction of apoptosis in human GIN28 cells assessed as increase in caspase 3/7 activation at 12.5 uM measured after 48 hrs by CellEvent caspase 3/7 probe based fluorescence analysis; type: functional, cell-based; procedure, shortened: as §4
[17] = Antagonistic cytotoxicity against human GIN8 cells assessed as combination index measured after 48 hrs in presence of 3-(4-chlorophenyl)-1-(2-chloro-2-phenylethyl)pyrazolo[3,4-d]pyrimidin-4-amine by Chou-Talalay assay; type: functional; procedure, shortened: as §1
[18] = biological target: Serine/threonine-protein kinase Sgk1 (Homo sapiens, UniProt O00141, S422D); assay: Inhibition of human N-terminal His6-tagged N-truncated human SGK1 harboring S422D mutant expressed in Sf21 cells using Sgktide-peptide as substrate in presence of [gamma-32P]ATP by scintillation counting method
[19] = Synergistic cytotoxicity against human GCE28 cells assessed as combination index measured after 48 hrs in presence of 3-(4-chlorophenyl)-1-(2-chloro-2-phenylethyl)pyrazolo[3,4-d]pyrimidin-4-amine by Chou-Talalay assay; type: functional; procedure, shortened: as §1

Chain of Serine/threonine-protein kinase Sgk1 (O00141 whole entry S422D, the tested form may be a part): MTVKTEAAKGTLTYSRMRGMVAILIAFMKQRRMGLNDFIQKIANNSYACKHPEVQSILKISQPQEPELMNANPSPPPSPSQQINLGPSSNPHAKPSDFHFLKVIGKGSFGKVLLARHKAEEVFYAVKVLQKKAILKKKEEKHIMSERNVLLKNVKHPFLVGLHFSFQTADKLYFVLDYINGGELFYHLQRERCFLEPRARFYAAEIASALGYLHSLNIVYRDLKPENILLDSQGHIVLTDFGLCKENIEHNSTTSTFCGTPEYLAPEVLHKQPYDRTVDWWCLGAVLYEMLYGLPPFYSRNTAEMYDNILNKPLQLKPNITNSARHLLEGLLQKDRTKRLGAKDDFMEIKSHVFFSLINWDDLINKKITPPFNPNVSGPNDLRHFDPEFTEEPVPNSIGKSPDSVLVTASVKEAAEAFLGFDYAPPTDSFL

Work on `Nc1ncnc2c1c(-c1ccc(Cl)cc1)nn2CC(Cl)c1ccccc1` (configuration not stated) yielded a CI [1] of 1.13, a CI [2] of 0.88 and an IC50 [3] of 47.6 µM. It also gave a CI [4] of 0.57, a CI [5] of 0.46 and an IC50 [6] of 49.8 µM. For the same compound, the IC50 [7] was 54.7 µM, the CI [8] was 0.53 and the CI [9] was 0.76.

In the case of `OCCNc1nc(NCCc2ccccc2)c2cnn(/C=C/c3ccccc3)c2n1`, the CI [10] is reported as 0.57, the CI [11] is reported as 0.9 and the CI [12] is reported as 0.97. The Activity (Homo sapiens [13]) was “Active”, the IC50 [3] was 10.7 µM and the Activity (Homo sapiens [14]) was “Active”. For the same compound, the IC50 [6] was 14.4 µM, the CI [15] was 0.99 and the Activity (Homo sapiens [16]) was “inactive”. The CI [17] was 1.13, the IC50 [7] was 10.5 µM and the Ki [18] was 0.6 µM. It also gave a CI [19] of 0.46.
